Source: ChEMBL document CHEMBL5653631, “A Potent and Selective ULK1 Inhibitor Suppresses Autophagy and Sensitizes Cancer Cells to Nutrient Stress” (iScience, 2018)
Values belong to the compound of their own block, whether it stands above or below them. Activity calls are given as the source filed them. The rule behind the calls is not given here.

Key:
[1] = target: Serine/threonine-protein kinase PLK2 (Homo sapiens) (UniProt Q9NYY3); experiment: Inhibition of human recombinant PLK2 at 500 nM related to control ULK1
Homo sapiens = species on record: Homo sapiens; experiment: Inhibition of human recombinant CK1d at 500 nM in presence of ATP by radiometric assay relative to control
[2] = target: Cyclin-dependent kinase 3 (Homo sapiens) (UniProt Q00526); experiment: Inhibition of human recombinant CDK3 at 500 nM related to control ULK1
[3] = target: Serine/threonine-protein kinase N1 (Homo sapiens) (UniProt Q16512); experiment: Inhibition of human recombinant PKN1 at 500 nM related to control ULK1
[4] = target: Calcium/calmodulin-dependent protein kinase type 1 (Homo sapiens) (UniProt Q14012); experiment: Inhibition of human recombinant CaMK1a at 40 nM related to control ULK1
[5] = target: Leukocyte tyrosine kinase receptor (Homo sapiens) (UniProt P29376); experiment: Inhibition of human recombinant LTK at 40 nM in presence of ATP by radiometric assay relative to control
[6] = target: Tyrosine-protein kinase FRK (Homo sapiens) (UniProt P42685); experiment: Inhibition of human recombinant FRK at 40 nM in presence of ATP by radiometric assay relative to control
U2OS = experiment: Inhibition of autophagy in human U2OS cells expressing […] assessed as DFCP1-positive puncta formation at 5 uM incubated for 2.5 hrs in presence of […] by Fluorescent microscopy based analysis; assay type: functional, cell-based
How it was run: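 U2OS cells stably expressing EGFP-DFCP1 treated 2.5 hr with vehicle or 100 nM AZD8055, with or without 5 μM inhibitor; imaged live by fluorescence microscopy; DFCP1-positive objects per cell counted in 20–25 cells per condition; mean ± SEM, two-tailed unpaired t test.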

[7] = target: T1, Tyrosine-protein kinase ZAP-70 (Homo sapiens) (UniProt P43403); experiment: Inhibition of human recombinant ZAP70 at 15 nM in presence of ATP by radiometric assay relative to control
T1 sequence (whole entry): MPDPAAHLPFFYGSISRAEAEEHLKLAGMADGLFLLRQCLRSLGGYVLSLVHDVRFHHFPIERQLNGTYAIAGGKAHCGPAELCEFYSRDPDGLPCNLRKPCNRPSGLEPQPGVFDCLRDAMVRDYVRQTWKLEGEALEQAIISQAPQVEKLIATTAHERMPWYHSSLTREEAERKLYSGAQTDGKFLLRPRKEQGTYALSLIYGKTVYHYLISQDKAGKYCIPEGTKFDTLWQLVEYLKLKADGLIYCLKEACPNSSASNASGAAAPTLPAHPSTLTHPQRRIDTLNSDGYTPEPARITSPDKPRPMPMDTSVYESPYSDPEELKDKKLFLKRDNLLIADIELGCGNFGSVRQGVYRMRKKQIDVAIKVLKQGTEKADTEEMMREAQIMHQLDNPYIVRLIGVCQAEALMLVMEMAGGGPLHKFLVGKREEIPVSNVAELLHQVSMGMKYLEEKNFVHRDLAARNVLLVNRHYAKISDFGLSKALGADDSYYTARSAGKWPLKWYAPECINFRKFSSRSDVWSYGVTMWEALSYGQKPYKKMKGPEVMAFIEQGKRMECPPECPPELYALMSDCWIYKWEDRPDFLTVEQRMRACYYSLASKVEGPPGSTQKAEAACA

[8] = target: Angiopoietin-1 receptor (Homo sapiens) (UniProt Q02763); experiment: Inhibition of human recombinant Tie2 at 15 nM in presence of ATP by radiometric assay relative to control
[9] = target: Receptor-type tyrosine-protein kinase FLT3 (Homo sapiens) (UniProt P36888); experiment: Inhibition of human recombinant FLT3 at 15 nM in presence of ATP by radiometric assay relative to control
[10] = target: Bone morphogenetic protein receptor type-1B (Homo sapiens) (UniProt O00238); experiment: Inhibition of human recombinant BMPR1B at 15 nM related to control ULK1
[11] = target: Serine/threonine-protein kinase ATR (Homo sapiens) (UniProt Q13535); experiment: Inhibition of human recombinant ATR at 15 nM in presence of ATP by radiometric assay relative to control
How it was run: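 Panel of 327 recombinant human kinases, each assayed in vitro by radiometric activity assay in duplicate at a single inhibitor concentration per compound, chosen with reference to its ULK1 inhibition. Activity remaining was expressed as percent of vehicle control, and percent inhibition was calculated as 100 minus percent activity remaining.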

[12] = target: T2, Serine/threonine-protein kinase NLK (Homo sapiens) (UniProt Q9UBE8); experiment: Inhibition of human recombinant NLK at 15 nM related to control ULK1
T2 sequence (whole entry): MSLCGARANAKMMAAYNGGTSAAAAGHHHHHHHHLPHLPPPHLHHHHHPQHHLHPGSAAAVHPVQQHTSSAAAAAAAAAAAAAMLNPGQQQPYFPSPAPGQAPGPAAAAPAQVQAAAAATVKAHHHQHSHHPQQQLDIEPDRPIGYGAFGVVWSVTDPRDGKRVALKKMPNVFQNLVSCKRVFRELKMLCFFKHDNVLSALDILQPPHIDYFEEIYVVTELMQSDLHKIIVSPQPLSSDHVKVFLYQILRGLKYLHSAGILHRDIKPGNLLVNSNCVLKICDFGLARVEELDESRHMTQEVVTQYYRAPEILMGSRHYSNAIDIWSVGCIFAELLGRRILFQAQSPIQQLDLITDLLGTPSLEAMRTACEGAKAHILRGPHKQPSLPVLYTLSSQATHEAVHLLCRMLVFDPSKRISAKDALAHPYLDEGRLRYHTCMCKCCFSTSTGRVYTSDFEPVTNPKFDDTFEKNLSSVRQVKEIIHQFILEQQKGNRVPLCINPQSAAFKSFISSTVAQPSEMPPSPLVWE

[13] = target: Serine/threonine-protein kinase MRCK alpha (Homo sapiens) (UniProt Q5VT25); experiment: Inhibition of human recombinant MRCKa at 15 nM in presence of ATP by radiometric assay relative to control
[14] = target: Dual specificity protein kinase CLK1 (Homo sapiens) (UniProt P49759); experiment: Inhibition of human recombinant CLK1 at 15 nM in presence of ATP by radiometric assay relative to control
[15] = target: Serine/threonine-protein kinase 38-like (Homo sapiens) (UniProt Q9Y2H1); experiment: Inhibition of human recombinant NDR2 at 15 nM in presence of ATP by radiometric assay relative to control
Sequence of Serine/threonine-protein kinase 38-like (Homo sapiens) (Q9Y2H1 2-464 limits assumed): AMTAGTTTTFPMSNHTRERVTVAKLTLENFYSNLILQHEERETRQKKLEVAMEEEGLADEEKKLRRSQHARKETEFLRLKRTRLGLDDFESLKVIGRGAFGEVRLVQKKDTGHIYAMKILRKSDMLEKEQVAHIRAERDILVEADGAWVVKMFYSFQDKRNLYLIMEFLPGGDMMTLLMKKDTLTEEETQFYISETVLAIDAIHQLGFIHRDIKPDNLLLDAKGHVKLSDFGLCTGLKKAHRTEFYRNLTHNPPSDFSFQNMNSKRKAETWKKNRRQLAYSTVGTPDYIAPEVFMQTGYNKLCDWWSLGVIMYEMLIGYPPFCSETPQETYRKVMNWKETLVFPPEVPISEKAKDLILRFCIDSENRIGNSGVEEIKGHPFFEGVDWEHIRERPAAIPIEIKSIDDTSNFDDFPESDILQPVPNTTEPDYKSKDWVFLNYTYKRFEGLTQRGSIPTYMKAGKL

Sequence of Receptor-type tyrosine-protein kinase FLT3 (Homo sapiens) (P36888 whole entry): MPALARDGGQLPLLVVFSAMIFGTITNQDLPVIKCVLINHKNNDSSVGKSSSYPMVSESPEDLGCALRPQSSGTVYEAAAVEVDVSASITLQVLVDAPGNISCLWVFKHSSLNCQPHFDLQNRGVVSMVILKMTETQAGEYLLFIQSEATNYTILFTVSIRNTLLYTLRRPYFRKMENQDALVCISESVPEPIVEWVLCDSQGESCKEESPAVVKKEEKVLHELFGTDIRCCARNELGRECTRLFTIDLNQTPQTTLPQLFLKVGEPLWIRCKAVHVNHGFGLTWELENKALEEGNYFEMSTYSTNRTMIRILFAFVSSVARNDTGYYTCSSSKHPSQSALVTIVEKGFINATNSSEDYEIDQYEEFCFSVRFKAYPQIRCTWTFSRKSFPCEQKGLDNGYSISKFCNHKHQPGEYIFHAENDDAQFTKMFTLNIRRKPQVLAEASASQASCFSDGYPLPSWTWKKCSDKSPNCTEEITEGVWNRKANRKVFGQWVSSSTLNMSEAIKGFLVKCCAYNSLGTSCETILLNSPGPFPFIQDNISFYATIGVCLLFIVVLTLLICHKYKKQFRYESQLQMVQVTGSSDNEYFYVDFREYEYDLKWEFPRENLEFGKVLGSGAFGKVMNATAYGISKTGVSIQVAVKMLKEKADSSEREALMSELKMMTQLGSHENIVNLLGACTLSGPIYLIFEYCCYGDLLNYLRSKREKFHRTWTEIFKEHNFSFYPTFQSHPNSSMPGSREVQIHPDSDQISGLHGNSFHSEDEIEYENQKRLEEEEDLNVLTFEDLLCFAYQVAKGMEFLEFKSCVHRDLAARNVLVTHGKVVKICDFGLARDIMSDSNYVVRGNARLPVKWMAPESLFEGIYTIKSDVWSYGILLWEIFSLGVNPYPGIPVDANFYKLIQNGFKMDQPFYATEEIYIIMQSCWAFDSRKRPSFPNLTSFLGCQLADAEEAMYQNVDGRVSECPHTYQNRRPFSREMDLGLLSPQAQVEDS
Sequence of Calcium/calmodulin-dependent protein kinase type 1 (Homo sapiens) (Q14012 whole entry, looked up): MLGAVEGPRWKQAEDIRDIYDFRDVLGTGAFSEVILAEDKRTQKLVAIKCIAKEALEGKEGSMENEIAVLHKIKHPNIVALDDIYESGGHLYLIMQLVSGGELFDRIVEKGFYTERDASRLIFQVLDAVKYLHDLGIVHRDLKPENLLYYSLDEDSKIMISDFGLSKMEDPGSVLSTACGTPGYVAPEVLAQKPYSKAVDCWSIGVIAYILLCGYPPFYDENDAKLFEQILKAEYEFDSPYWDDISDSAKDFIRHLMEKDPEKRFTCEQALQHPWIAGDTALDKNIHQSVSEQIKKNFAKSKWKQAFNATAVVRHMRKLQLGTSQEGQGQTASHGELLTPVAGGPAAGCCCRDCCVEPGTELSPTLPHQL
Sequence of Cyclin-dependent kinase 3 (Homo sapiens) (Q00526 whole entry, looked up): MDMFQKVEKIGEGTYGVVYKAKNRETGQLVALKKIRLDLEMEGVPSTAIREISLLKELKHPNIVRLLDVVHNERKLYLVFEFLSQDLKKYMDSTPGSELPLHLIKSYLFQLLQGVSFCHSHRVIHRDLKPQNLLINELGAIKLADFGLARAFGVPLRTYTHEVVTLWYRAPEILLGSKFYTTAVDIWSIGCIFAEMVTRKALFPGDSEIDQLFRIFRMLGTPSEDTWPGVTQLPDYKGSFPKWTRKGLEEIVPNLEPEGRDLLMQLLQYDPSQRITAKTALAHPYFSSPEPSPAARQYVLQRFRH
Sequence of Bone morphogenetic protein receptor type-1B (Homo sapiens) (O00238 whole entry): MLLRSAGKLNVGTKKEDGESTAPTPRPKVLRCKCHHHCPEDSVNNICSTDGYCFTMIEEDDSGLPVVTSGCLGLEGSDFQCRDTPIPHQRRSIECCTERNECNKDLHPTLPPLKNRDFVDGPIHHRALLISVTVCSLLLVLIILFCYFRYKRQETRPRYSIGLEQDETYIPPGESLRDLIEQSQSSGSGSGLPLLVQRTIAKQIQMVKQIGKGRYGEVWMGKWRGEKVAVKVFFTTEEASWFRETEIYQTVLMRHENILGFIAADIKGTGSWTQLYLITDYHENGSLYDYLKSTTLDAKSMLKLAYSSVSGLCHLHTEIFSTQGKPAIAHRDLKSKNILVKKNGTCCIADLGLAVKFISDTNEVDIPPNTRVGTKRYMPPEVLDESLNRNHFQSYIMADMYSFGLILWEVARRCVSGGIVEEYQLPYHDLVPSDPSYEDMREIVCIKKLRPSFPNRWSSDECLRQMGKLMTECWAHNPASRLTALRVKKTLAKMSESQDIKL
Sequence of Serine/threonine-protein kinase N1 (Homo sapiens) (Q16512 2-942 limits assumed): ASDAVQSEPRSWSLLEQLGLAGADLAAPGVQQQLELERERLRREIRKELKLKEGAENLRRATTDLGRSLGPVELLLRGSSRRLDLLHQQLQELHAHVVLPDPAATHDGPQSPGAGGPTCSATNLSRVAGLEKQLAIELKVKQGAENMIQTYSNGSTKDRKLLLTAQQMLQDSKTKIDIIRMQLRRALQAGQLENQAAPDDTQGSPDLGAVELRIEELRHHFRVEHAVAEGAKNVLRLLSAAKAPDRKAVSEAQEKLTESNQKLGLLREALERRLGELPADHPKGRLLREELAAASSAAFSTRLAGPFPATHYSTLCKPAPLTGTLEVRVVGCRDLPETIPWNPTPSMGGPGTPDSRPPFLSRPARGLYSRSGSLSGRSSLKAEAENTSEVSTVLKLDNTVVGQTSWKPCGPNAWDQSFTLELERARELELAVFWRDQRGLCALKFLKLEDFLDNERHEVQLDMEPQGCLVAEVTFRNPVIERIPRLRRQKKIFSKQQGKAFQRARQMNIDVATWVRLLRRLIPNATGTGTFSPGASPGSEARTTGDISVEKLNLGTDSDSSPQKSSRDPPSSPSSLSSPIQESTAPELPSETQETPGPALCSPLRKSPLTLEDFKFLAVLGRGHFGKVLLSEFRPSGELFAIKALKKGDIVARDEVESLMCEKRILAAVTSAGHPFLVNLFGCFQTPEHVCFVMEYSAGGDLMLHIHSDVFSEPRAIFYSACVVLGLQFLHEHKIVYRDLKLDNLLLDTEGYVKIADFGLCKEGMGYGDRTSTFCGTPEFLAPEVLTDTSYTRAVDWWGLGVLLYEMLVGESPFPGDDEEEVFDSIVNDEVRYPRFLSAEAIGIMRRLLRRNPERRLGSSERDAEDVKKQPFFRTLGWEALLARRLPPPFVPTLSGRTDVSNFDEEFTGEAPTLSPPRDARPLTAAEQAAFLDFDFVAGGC
Sequence of Leukocyte tyrosine kinase receptor (Homo sapiens) (P29376 whole entry): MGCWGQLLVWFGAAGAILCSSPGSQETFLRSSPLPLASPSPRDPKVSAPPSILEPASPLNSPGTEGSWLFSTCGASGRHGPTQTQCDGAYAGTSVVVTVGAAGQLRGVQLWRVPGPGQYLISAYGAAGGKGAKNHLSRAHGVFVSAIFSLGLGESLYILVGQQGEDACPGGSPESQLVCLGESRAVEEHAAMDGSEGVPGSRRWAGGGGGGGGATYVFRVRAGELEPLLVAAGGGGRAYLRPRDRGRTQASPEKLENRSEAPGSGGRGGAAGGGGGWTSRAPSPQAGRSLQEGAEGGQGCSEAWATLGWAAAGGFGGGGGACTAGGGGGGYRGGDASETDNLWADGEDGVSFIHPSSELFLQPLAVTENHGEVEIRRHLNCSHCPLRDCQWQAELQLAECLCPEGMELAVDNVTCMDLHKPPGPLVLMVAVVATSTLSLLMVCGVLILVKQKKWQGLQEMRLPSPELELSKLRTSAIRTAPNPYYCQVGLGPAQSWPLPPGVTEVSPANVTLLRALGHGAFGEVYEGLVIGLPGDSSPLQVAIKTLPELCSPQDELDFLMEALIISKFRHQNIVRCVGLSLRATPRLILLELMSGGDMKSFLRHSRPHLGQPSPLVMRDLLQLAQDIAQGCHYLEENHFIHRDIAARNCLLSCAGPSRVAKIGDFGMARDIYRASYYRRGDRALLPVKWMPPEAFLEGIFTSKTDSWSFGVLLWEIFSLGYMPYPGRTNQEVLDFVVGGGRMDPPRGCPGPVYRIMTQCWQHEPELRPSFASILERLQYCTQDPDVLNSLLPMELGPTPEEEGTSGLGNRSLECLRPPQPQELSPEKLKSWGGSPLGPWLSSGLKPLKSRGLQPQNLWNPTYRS
Sequence of Dual specificity protein kinase CLK1 (Homo sapiens) (P49759 whole entry, looked up): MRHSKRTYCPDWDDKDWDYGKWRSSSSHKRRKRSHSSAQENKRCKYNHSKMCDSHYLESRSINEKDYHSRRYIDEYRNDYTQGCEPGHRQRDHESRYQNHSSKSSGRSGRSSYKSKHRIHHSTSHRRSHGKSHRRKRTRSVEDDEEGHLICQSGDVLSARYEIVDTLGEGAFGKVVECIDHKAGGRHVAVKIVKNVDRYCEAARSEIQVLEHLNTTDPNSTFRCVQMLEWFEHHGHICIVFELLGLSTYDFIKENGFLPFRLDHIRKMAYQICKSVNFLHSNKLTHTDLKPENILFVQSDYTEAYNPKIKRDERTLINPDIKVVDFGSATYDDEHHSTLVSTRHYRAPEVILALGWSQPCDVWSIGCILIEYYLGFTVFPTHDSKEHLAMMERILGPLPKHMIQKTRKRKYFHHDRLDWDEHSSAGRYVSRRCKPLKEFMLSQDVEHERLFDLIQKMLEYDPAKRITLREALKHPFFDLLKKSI

fold change (FC) [1]: 0.05
inhibition (Homo sapiens): 10%
fold change (FC) [2]: 0.01
fold change (FC) [3]: 0
SMILES: CNC(=O)c1ccccc1Oc1nc(Nc2cc(OC)c(OC)c(OC)c2)ncc1Br

fold change (FC) [4]: 0
inhibition [5]: 0%
inhibition [6]: 0%
SMILES: O=C(N[C@@H](C1CC1)C(F)(F)F)c1cc(-c2cnn3cc(-c4ccc(F)cc4)cnc23)cs1
inhibition (U2OS): Active

inhibition [7]: 0%
inhibition [8]: 0%
inhibition [9]: 68%
fold change (FC) [10]: 0.27
inhibition [11]: 4%
fold change (FC) [12]: 0.1
inhibition [13]: 11%
inhibition [14]: 84%
inhibition [15]: 2%
SMILES: CC(C)[C@H](NC(=O)c1cc(-c2cnn3cc(-c4ccc(OCCN5CCCCC5)cc4)cnc23)cs1)C(F)(F)F
